# From ChEMBL document CHEMBL3272233, “Optical isomers of 2-(2-ethoxyphenoxymethyl)tetrahydro-1,4-oxazine (viloxazine) and related compounds” (1976)
# Legend:
# Mus musculus [1] = assay: Antidepressant activity in po dosed mouse assessed as antagonism of reserpine-induced hypothermia dosed 17 hrs after reserpine challenge; assay type: functional
# How it was run: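 Oral dosing, with doses in mg/kg. The racemate and separated optical isomers were tested by the previously published method. Potency is expressed as the ED10 for antagonism of reserpine-induced hypothermia.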
# Mus musculus [2] = assay: Sedative activity in po dosed mouse assessed as reduction in locomotor activity during 60 mins period immediately prior to and after dosing; assay type: functional; settings: 1 h, read-out: MED
# How it was run: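 Given orally, with doses in mg/kg. The racemate and individual isomers were run by the earlier reported procedure. The value is the minimum effective dose that reduced locomotor activity.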
Structure (SMILES),ED10 (Mus musculus [1]) [mg/kg],minimal effective dose (Mus musculus [2]) [mg/kg]
COc1cccc(OC[C@@H]2CNCCO2)c1,> 100,1
COc1cccc(OC[C@H]2CNCCO2)c1,> 100,30
COc1cccc(OCC2CNCCO2)c1 (racemic),> 100,3
CCOc1ccccc1OCC1CNCCO1 (racemic) [VILOXAZINE],0.3,3
CCOc1ccccc1OC[C@H]1CNCCO1 [(R)-VILOXAZINE],1,30
CCOc1ccccc1OC[C@@H]1CNCCO1 [(S)-VILOXAZINE],0.1,1
